Reference: ChEMBL document CHEMBL1141166, “2-[(Carboxymethyl)sulfanyl]-4-oxo-4-arylbutanoic acids selectively suppressed proliferation of neoplastic human HeLa cells. A SAR/QSAR study” (J Med Chem, 2005)

Key:
[1] = tested on: HeLa; assay: Observed concentration that required to induce 50% decrease in HeLa cell survival; type: functional, cell-based; details: Homo sapiens, read-out: Log 1/IC50 (converted)
Summary of the method: (§1)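 HeLa cells seeded at 2000/well and left 20 h, then exposed to five concentrations (final 3.12 to 50 or 100 μM/L, diluted from a 10 mM/L DMSO stock) in triplicate for 72 h. Medium was RPMI 1640 without phenol red with 10% FBS and 25 mM HEPES, pH 7.2. Survival by MTT: 4 h at 37 °C, SDS lysis, A570. Blank was subtracted and values taken as % of untreated control. IC50 is the concentration giving 50% survival loss.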

[2] = tested on: HeLa; assay: Inhibitory concentration inducing 50% decrease in HeLa cell survival; type: functional, cell-based; details: Homo sapiens; summary of the method: as §1
[3] = Partition coefficient (logP); type: physicochemical; details: octanol/water
Summary of the method: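 Calculated rather than measured: log P (n-octanol/water) estimated by Crippen's fragmentation method.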

[4] = tested on: PBMC (Homo sapiens); assay: Selectivity index that required to induce 50% decrease in PBMC (healthy human's peripheral blood cells) cells survival
[5] = tested on: PBMC (Homo sapiens); assay: Inhibitory concentration that required to induce 50% decrease in PBMC (healthy human's peripheral blood cells) cells survival
[6] = tested on: PBMC+PHA (Homo sapiens); assay: Selectivity index that required to induce 50% decrease in PBMC+PHA (healthy human's peripheral blood cells) cells survival
[7] = tested on: PBMC+PHA (Homo sapiens); assay: Inhibitory concentration that required to Induced a 50% decrease in PBMC+PHA (healthy human's peripheral blood cells) cells survival
[8] = tested on: PBMC+PHA (Homo sapiens); assay: Inhibitory concentration that required to induced a 50% decrease in PBMC+PHA (healthy human's peripheral blood cells) cells survival
[9] = tested on: PBMC+PHA (Homo sapiens); assay: Inhibitory concentration that required to induce 50% decrease in PBMC+PHA (healthy human's peripheral blood cells) cells survival
[10] = tested on: PBMC (Homo sapiens); assay: Inhibitory concentration that required to Induced a 50% decrease in PBMC (healthy human's peripheral blood cells) cells survival

SMILES | logP [3] | IC50 [1] | IC50 [2] | Si [4] | IC50 [5] | Si [6] | IC50 [7] | IC50 [8] | IC50 [9] | IC50 [10]
CC(C)c1ccc(C(=O)CC(SCC(=O)O)C(=O)O)cc1 (stereo not drawn) | 1.94 | 3.33 µM | 3.33 µM | – | – | – | – | – | – | –
Cc1ccc(C(=O)CC(SCC(=O)O)C(=O)O)c(Cl)c1 (stereo not drawn) | 1.75 | 4.73 µM | 4.73 µM | – | – | – | – | – | – | –
CCc1ccc(C(=O)CC(SCC(=O)O)C(=O)O)cc1 (stereo not drawn) | 1.61 | 4.79 µM | 4.79 µM | – | – | – | – | – | – | –
COc1ccc(C(=O)CC(SCC(=O)O)C(=O)O)c(OC)c1OC (stereo not drawn) | 0.33 | 29.5 µM | 29.5 µM | – | – | – | – | – | – | –
Cc1ccc(C(=O)CC(SCC(=O)O)C(=O)O)c(C)c1 (stereo not drawn) | 1.68 | 3.83 µM | 3.83 µM | – | – | – | – | – | – | –
Cc1ccc(C(=O)CC(SCC(=O)O)C(=O)O)cc1C (stereo not drawn) | 1.68 | 3.81 µM | 3.81 µM | – | – | – | – | – | – | –
CC(C)c1ccc(C(=O)CC(SCC(=O)O)C(=O)O)c(C(C)C)c1 (stereo not drawn) | 3.18 | 1.1 µM | 1.1 µM | 6.17 | 6.79 µM | 6.49 | – | 7.14 µM | – | –
Cc1ccc(C(=O)CC(SCC(=O)O)C(=O)O)cc1 (stereo not drawn) | 1.2 | 17.3 µM | 17.3 µM | – | – | – | – | – | – | –
CCCCCCCCCCCCc1ccc(C(=O)CC(SCC(=O)O)C(=O)O)cc1 (stereo not drawn) | 5.79 | 1.71 µM | 1.71 µM | – | – | – | – | – | – | –
CC(C)(C)c1ccc(C(=O)CC(SCC(=O)O)C(=O)O)cc1 (stereo not drawn) | 2.41 | 1.39 µM | 1.39 µM | – | – | – | – | – | – | –
O=C(O)CS [THIOGLYCOLIC ACID] | – | – | > 200 µM | – | > 200 µM | – | – | – | > 200 µM | –

The next lines start with results.

logP [3] | SMILES | IC50 [1] | IC50 [2] | Si [4] | IC50 [5] | Si [6] | IC50 [7] | IC50 [8] | IC50 [9] | IC50 [10]
1.54 | O=C(O)CSC(CC(=O)c1ccc(Br)cc1)C(=O)O (stereo not drawn) | 9.51 µM | 9.5 µM | – | – | – | – | – | – | –
2.45 | CCCCc1ccc(C(=O)CC(SCC(=O)O)C(=O)O)cc1 (stereo not drawn) | 1.91 µM | 1.92 µM | – | – | – | – | – | – | –
1.68 | Cc1ccc(C)c(C(=O)CC(SCC(=O)O)C(=O)O)c1 (stereo not drawn) | 2.68 µM | 2.68 µM | – | – | – | – | – | – | –
4.12 | CC(C)(C)c1ccc(C(C)(C)C)c(C(=O)CC(SCC(=O)O)C(=O)O)c1 (stereo not drawn) | 4.36 µM | 4.36 µM | 10 | 43.7 µM | 8.5 | 37.1 µM | – | – | –
0.71 | O=C(O)CSC(CC(=O)c1ccccc1)C(=O)O (stereo not drawn) | 15 µM | 15 µM | – | – | – | – | – | – | –
1.27 | O=C(O)CSC(CC(=O)c1ccc(Cl)cc1)C(=O)O (stereo not drawn) | 17.3 µM | 17.2 µM | – | – | – | – | – | – | –
3.18 | CC(C)c1ccc(C(C)C)c(C(=O)CC(SCC(=O)O)C(=O)O)c1 (stereo not drawn) | 0.644 µM | 0.644 µM | 20.65 | 13.3 µM | 24.33 | – | – | 15.7 µM | –
0.87 | O=C(O)CSC(CC(=O)c1ccc(F)cc1)C(=O)O (stereo not drawn) | 20.7 µM | 20.7 µM | – | – | – | – | – | – | –
4.41 | CC(C)c1cc(C(C)C)c(C(=O)CC(SCC(=O)O)C(=O)O)c(C(C)C)c1 (stereo not drawn) | 1.66 µM | 1.66 µM | 2 | – | 2.58 | 4.78 µM | – | – | 3.32 µM
3.42 | CCc1cc(CC)c(C(=O)CC(SCC(=O)O)C(=O)O)c(CC)c1 (stereo not drawn) | 0.879 µM | 0.88 µM | 21.56 | – | 22.63 | 19.9 µM | – | – | 19 µM
